Experimental data pooled from the literature.
Lines come from different studies, so protocols differ.
Target: Serine/threonine-protein kinase TAO3 (TAOK3, Homo sapiens, UniProt Q9H2K8)
Sequence (Q9H2K8 1-898, as in one of the studies): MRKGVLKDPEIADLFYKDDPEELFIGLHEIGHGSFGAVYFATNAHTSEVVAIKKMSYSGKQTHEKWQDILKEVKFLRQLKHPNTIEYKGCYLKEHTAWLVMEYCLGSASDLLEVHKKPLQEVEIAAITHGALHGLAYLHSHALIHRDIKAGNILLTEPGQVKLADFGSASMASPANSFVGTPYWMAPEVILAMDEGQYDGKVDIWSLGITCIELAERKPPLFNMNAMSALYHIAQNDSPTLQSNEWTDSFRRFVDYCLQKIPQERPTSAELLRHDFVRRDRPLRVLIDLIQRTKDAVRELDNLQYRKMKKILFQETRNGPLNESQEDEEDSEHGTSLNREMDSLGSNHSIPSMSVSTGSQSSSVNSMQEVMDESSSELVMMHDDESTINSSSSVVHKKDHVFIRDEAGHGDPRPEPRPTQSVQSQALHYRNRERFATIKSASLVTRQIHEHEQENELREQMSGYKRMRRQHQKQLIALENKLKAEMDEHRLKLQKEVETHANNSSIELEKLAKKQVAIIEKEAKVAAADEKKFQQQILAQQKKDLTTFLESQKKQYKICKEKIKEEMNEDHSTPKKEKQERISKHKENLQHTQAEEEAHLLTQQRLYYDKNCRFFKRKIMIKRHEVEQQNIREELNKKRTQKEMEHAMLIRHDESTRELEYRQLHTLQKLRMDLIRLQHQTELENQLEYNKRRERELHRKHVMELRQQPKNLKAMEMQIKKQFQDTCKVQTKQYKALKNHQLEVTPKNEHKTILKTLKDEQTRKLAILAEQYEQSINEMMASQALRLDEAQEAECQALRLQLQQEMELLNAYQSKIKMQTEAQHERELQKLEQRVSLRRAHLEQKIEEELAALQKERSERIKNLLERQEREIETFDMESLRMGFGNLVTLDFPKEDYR

Nc1ncnc2occ(-c3ccc(NC(=O)Nc4cc(C(F)(F)F)ccc4F)cc3)c12 gave a remaining signal of 0.05% (cell-free assay, inhibitor; 20 µM).
With O=C(O)c1cc(-c2ccc(C3CCNCC3)cc2)c2ccc(-c3ccc(C(F)(F)F)cc3)cc2c1 the remaining binding was 100% (cell-free assay, competition with immobilised ligand; 1 µM).
O=C(Nc1cnn(-c2csc(C(=O)NC3COC3)c2)c1)Nc1c(F)cccc1Cl has a remaining activity of 90.2% (enzyme activity, inhibitor; 5 µM).
With CS(=O)(=O)CCNCc1ccc(-c2ccc3ncnc(Nc4ccc(OCc5cccc(F)c5)c(Cl)c4)c3c2)o1 the remaining signal was 101% (cell-free assay; 0.5 µM).
The inhibition of Cc1ccc(Nc2nccc(N(C)c3ccc4c(C)n(C)nc4c3)n2)cc1S(N)(=O)=O is reported as 60% (enzyme activity, inhibitor; 0.3 µM).
The inhibition of COc1cc(-c2cc(-c3ccc(N4CCNCC4)cc3)cnc2C)cc(OC)c1OC is reported as 3% (enzyme activity, inhibitor; 0.1 µM).
With CCC(=N\O)/C(C)=C/c1ccc(F)cc1 the remaining binding was 86% (cell-free assay, competition with immobilised ligand; 1 µM).
The inhibition of CNC(=O)c1cc(Oc2ccc(NC(=O)Nc3ccc(Cl)c(C(F)(F)F)c3)cc2)ccn1 is reported as 77% (enzyme activity, inhibitor; 0.3 µM).
With Cc1ccc(NC(=O)c2ccc(C)c(C(F)(F)F)c2)cc1C#Cc1nn(C2CCC(O)CC2)c2ncnc(N)c12 (stereo not shown) the remaining signal was 2% (cell-free assay; 10 µM).
For CCCOc1ccc(OC)c(F)c1C(=O)c1ccc(C(=O)N[C@@H]2CNC[C@H]2NC(=O)c2ccc3[nH]ncc3c2)cc1, the remaining activity was 81% (enzyme activity, inhibitor; 10 µM).
The binding vs control of O=[N+]([O-])c1cccc2[nH]c(CNc3nc(N4CCOCC4)nc4c3ncn4-c3ccsc3)nc12 is reported as 85% (binding, competition with immobilised ligand; 10 µM).
O=C(Nc1ccc(Oc2ccc(F)cc2)cc1)N1CCc2ncccc2[C@H]1c1ccc(F)cc1 gave a remaining binding of 92% (cell-free assay, competition with immobilised ligand; 1 µM).
COc1cc2c(Nc3ccc(Br)cc3F)ncnc2cc1OCC1CCN(C)CC1 has a remaining signal of 98.4% (cell-free assay; 0.5 µM).
For CC(C)(C)c1nc2c(s1)c1nc(N)ncc1c1ccc(NS(=O)(=O)c3c(F)cccc3F)c(F)c12, the remaining activity was 87% (enzyme activity, inhibitor, radiometric; 1 µM).
For CC(=O)N1CCC(c2ccc(C(=O)NC3=NCCN3)cc2C(F)(F)F)CC1, the remaining binding was 87% (cell-free assay, competition with immobilised ligand; 1 µM).
The inhibition of CCCS(=O)(=O)Nc1ccc(F)c(C(=O)c2c[nH]c3ncc(-c4ccc(Cl)cc4)cc23)c1F is reported as under 10% (enzyme activity, inhibitor; 1 µM).
CCOCCn1cc(C(=O)Nc2ccc(-n3nc(-c4cccnc4)cc3C(F)(F)F)cn2)ccc1=O has a remaining binding of 66% (cell-free assay, competition with immobilised ligand; 1 µM).
Clc1ccc(Nc2nnc(Cc3ccncc3)c3ccccc23)cc1 has a remaining signal of 99.9% (cell-free assay; 0.5 µM).
For COCCOc1nc(-c2ccc(Cl)nc2)nc2c1CN(C(=O)c1ncn3ccccc13)CC2, the remaining binding was 100% (cell-free assay, competition with immobilised ligand; 0.1 µM).
For CCN(CC)CCNC(=O)c1c(C)[nH]c(/C=C2\C(=O)Nc3ccc(F)cc32)c1C, the remaining signal was 82.9% (cell-free assay; 0.5 µM).
The remaining binding of COc1ccc2c(c1)O[C@@H](c1ccc(OC)c(OC)c1)C[C@H]2NC(=O)C1(c2ccc3c(c2)OC(F)(F)O3)CC1 is reported as 91% (cell-free assay, competition with immobilised ligand; 1 µM).
With COc1cc2c(N3CCN(C(=O)Nc4ccc(OC(C)C)cc4)CC3)ncnc2cc1OCCCN1CCCCC1 the remaining signal was 96.8% (cell-free assay; 0.5 µM).
